Test results from ChEMBL document CHEMBL3596197, “Synthesis, topoisomerase I and II inhibitory activity, cytotoxicity, and structure-activity relationship study of 2-phenyl- or hydroxylated 2-phenyl-4-aryl-5H-indeno[1,2-b]pyridines” (Bioorg Med Chem, 2015).
Counter-ions that a name gives are not always drawn.

Tests used:
[1] = target: T1, DNA topoisomerase 1 (Homo sapiens) (UniProt P11387); test: Inhibition of human recombinant DNA topoisomerse 1 using pBR322 as substrate assessed as inhibition of conversion of supercoiled pBR322 to relaxed form at 100 uM after 30 mins by ethidium bromide staining-based electrophoresis analysis
T1 sequence (whole entry): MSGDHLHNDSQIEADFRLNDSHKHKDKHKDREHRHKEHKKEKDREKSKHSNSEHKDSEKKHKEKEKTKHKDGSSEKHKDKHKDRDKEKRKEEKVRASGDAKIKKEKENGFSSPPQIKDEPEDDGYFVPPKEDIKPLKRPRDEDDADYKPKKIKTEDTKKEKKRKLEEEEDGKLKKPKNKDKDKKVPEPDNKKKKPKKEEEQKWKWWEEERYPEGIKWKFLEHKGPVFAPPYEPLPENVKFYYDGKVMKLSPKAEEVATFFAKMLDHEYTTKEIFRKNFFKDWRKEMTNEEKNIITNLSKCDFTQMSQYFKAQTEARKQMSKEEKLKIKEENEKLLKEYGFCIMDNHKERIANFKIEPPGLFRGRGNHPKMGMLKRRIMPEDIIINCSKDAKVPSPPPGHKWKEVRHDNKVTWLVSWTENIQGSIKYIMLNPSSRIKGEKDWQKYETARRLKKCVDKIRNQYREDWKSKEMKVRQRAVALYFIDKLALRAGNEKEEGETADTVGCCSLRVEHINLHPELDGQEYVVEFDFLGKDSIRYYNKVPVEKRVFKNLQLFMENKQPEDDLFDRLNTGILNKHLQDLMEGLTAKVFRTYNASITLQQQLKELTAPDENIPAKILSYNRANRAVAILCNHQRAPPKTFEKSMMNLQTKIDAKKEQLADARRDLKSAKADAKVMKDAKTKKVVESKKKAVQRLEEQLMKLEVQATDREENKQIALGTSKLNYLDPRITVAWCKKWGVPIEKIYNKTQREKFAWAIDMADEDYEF
How it was run: (§1)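 Relaxation of supercoiled pBR322 (100 ng) by 1 unit recombinant human topo I. Run at 37 °C for 30 min in 10 mM Tris-HCl pH 7.9, 150 mM NaCl, 0.1% BSA, 1 mM spermidine, 5% glycerol. Compounds from 20 mM DMSO stocks. Stopped with sarcosyl, then 1% agarose gel at 15 V for 7 h in TAE. Ethidium bromide stain, UV imaging, bands quantitated.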

[2] = target: T1, DNA topoisomerase 1 (Homo sapiens); test: Inhibition of human recombinant DNA topoisomerse 1 using pBR322 as substrate assessed as inhibition of conversion of supercoiled pBR322 to relaxed form at 20 uM after 30 mins by ethidium bromide staining-based electrophoresis analysis; how it was run: as §1
[3] = target: DNA topoisomerase 2-alpha (Homo sapiens) (UniProt P11388); test: Inhibition of human recombinant DNA topoisomerse 2 alpha using pBR322 as substrate assessed as inhibition of conversion of supercoiled pBR322 to relaxed form at 100 uM after 30 mins by ethidium bromide staining-based electrophoresis analysis
DNA topoisomerase 2-alpha (Homo sapiens), sequence (P11388 whole entry): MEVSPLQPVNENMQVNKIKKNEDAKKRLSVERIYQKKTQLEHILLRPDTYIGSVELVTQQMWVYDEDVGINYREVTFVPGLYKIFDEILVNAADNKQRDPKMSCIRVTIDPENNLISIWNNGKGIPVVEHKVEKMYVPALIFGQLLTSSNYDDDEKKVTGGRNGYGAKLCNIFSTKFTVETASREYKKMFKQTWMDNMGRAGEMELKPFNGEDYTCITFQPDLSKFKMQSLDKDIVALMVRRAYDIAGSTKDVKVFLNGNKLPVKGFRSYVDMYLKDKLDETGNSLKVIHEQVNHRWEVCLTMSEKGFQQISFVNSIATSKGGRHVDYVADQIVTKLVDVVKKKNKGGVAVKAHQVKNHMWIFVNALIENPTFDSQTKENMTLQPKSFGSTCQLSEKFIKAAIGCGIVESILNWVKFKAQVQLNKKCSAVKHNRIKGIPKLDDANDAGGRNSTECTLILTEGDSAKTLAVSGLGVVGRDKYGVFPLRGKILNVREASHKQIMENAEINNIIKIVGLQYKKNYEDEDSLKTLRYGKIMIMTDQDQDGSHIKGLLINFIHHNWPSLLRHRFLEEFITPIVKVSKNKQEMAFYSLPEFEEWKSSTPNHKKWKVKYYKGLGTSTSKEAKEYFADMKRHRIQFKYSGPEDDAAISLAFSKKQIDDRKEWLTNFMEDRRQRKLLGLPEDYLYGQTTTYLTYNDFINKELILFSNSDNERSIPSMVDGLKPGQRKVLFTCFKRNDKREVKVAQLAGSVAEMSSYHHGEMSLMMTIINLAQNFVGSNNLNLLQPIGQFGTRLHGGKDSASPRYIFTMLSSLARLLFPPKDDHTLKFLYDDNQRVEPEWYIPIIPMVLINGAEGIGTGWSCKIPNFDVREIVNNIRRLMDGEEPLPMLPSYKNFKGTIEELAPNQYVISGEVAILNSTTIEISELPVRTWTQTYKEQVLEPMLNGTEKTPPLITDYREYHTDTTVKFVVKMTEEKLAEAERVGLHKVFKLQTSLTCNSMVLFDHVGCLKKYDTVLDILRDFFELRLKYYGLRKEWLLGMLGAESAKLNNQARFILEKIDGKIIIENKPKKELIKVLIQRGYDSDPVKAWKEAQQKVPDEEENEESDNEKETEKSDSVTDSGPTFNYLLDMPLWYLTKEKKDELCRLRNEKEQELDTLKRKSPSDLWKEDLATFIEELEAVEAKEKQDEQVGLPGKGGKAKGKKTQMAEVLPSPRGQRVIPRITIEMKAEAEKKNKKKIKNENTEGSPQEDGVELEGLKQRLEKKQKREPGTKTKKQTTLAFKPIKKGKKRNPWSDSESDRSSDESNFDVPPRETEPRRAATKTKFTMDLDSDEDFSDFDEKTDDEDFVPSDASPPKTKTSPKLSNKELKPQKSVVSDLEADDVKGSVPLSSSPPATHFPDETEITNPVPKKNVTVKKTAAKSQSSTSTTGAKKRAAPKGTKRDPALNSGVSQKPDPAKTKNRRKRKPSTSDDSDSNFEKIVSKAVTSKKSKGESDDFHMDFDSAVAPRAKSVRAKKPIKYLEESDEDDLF
How it was run: (§2)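 Supercoiled pBR322 (200 ng) with 1 unit human topo IIα, 30 min at 30 °C. Buffer: 10 mM Tris-HCl pH 7.9, 50 mM NaCl, 5 mM MgCl2, 1 mM EDTA, 1 mM ATP, 15 μg/mL BSA. Stopped with EDTA. 1% agarose gel at 25 V for 4 h in TAE, ethidium bromide stain, supercoiled DNA quantitated under UV.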

[4] = target: DNA topoisomerase 2-alpha (Homo sapiens) (UniProt P11388); test: Inhibition of human recombinant DNA topoisomerse 2 alpha using pBR322 as substrate assessed as inhibition of conversion of supercoiled pBR322 to relaxed form at 20 uM after 30 mins by ethidium bromide staining-based electrophoresis analysis; how it was run: as §2
HCT-15 = test: Cytotoxicity against human HCT15 cells incubated from day 2 to day 4 by CCK8 assay; assay type: functional, cell-based
How it was run: (§3)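 Cells seeded at 2~4 × 10^4 per well and grown overnight in medium with 10% FBS at 37 °C, 5% CO2. Day 2: FBS starvation 4 h, then medium with graded compound concentrations. Day 4: CCK-8 added for 4 h more, absorbance read at 450 nm. IC50 from four-parameter logistic fit. Mean ± S.D. of three experiments run in triplicate.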

T47D = test: Cytotoxicity against human T47D cells incubated from day 2 to day 4 by CCK8 assay; assay type: functional, cell-based; how it was run: as §3
DU-145 = test: Cytotoxicity against human DU145 cells incubated from day 2 to day 4 by CCK8 assay; assay type: functional, cell-based; how it was run: as §3
HeLa = test: Cytotoxicity against human HeLa cells incubated from day 2 to day 4 by CCK8 assay; assay type: functional, cell-based; how it was run: as §3

Row | Structure (SMILES) | inhibition [1] [%] | inhibition [2] [%] | inhibition [3] [%] | inhibition [4] [%] | IC50 (HCT-15) [µM] | IC50 (T47D) [µM] | IC50 (DU-145) [µM] | IC50 (HeLa) [µM]
1 | Oc1ccccc1-c1cc(-c2ccsc2)c2c(n1)-c1ccccc1C2 | 87.8 | 0 | 46.8 | 23.2 | > 50 | > 50 | 36.5 | > 50
2 | COc1cc([C@@H]2c3cc4c(cc3[C@@H](O[C@@H]3O[C@@H]5CO[C@@H](C)O[C@H]5[C@H](O)[C@H]3O)[C@H]3COC(=O)[C@H]23)OCO4)cc(OC)c1O [ETOPOSIDE] |  |  |  |  |  | 0.7 |  | 
3 | CC[C@@]1(O)C(=O)OCc2c1cc1n(c2=O)Cc2cc3ccccc3nc2-1 [CAMPTOTHECIN] |  |  |  |  | 0.52 | 0.31 |  | 0.41
4 | c1ccc(-c2cc(-c3ccccn3)c3c(n2)-c2ccccc2C3)cc1 | 3.6 |  | 16.4 |  | > 50 | 44.5 | 13.2 | 18.7
5 | Oc1ccccc1-c1cc(-c2ccccn2)c2c(n1)-c1ccccc1C2 | 52.8 | 4.9 | 9.1 |  | > 50 | > 50 | > 50 | > 50
6 | c1ccc(-c2cc(-c3ccoc3)c3c(n2)-c2ccccc2C3)cc1 | 0 |  | 19.6 | 15.1 | 1.52 | 35.3 | 46.5 | 23.8
7 | Oc1ccccc1-c1cc(-c2cccs2)c2c(n1)-c1ccccc1C2 | 51.1 | 0 | 31.5 | 21.9 | > 50 | > 50 | > 50 | > 50
8 | Oc1cccc(-c2cc(-c3cccs3)c3c(n2)-c2ccccc2C3)c1 | 55.6 | 0 | 72.2 | 32 | 2.32 | 4.07 | 4.38 | 1.47
9 | COc1cccc2c1C(=O)c1c(O)c3c(c(O)c1C2=O)C[C@@](O)(C(=O)CO)C[C@@H]3O[C@H]1C[C@H](N)[C@H](O)[C@H](C)O1 [DOXORUBICIN HYDROCHLORIDE] |  |  |  |  |  |  | 1.02 | 
10 | Oc1cccc(-c2cc(-c3ccco3)c3c(n2)-c2ccccc2C3)c1 | 59.7 | 5.5 | 78.2 | 44.5 | 1.59 | 6.74 | 4.38 | 3.66
11 | Oc1cccc(-c2cc(-c3ccoc3)c3c(n2)-c2ccccc2C3)c1 | 69.2 | 0 | 56.2 | 19.3 | > 50 | > 50 | 28.9 | 0.94
12 | Oc1cccc(-c2cc(-c3ccccn3)c3c(n2)-c2ccccc2C3)c1 | 5.9 |  | 48.5 | 19.7 | > 50 | > 50 | > 50 | 3.09
13 | c1ccc(-c2cc(-c3cccs3)c3c(n2)-c2ccccc2C3)cc1 | 3.7 |  | 16.8 |  | > 50 | 26.7 | 9.34 | 30.8
14 | Oc1ccccc1-c1cc(-c2ccoc2)c2c(n1)-c1ccccc1C2 | 50.6 | 0.5 | 51.7 | 39.2 | > 50 | > 50 | > 50 | > 50
15 | Oc1ccccc1-c1cc(-c2ccco2)c2c(n1)-c1ccccc1C2 | 58.3 | 2.4 | 11.7 |  | > 50 | > 50 | > 50 | > 50

Second part, led by results:

Row | inhibition [1] [%] | inhibition [2] [%] | inhibition [3] [%] | inhibition [4] [%] | Structure (SMILES) | IC50 (HCT-15) [µM] | IC50 (T47D) [µM] | IC50 (DU-145) [µM] | IC50 (HeLa) [µM]
16 | 63.5 | 0 | 40.4 | 36.9 | Oc1ccc(-c2cc(-c3ccoc3)c3c(n2)-c2ccccc2C3)cc1 | > 50 | > 50 | > 50 | > 50
17 | 70.9 | 3.8 | 3.5 |  | Oc1ccccc1-c1cc(-c2cccnc2)c2c(n1)-c1ccccc1C2 | > 50 | > 50 | > 50 | > 50
18 | 54.8 | 2.7 | 59.9 | 44.2 | Oc1ccc(-c2cc(-c3ccco3)c3c(n2)-c2ccccc2C3)cc1 | > 50 | > 50 | > 50 | > 50
19 | 90.1 | 0 | 36.9 | 0 | Oc1ccc(-c2cc(-c3ccsc3)c3c(n2)-c2ccccc2C3)cc1 | > 50 | > 50 | > 50 | > 50
20 | 69.1 | 0 | 40.1 | 21.4 | Oc1ccc(-c2cc(-c3cccs3)c3c(n2)-c2ccccc2C3)cc1 | > 50 | > 50 | > 50 | > 50
21 | 68.7 | 2.3 | 5.1 |  | Oc1ccccc1-c1cc(-c2ccncc2)c2c(n1)-c1ccccc1C2 | > 50 | > 50 | 39.6 | > 50
22 | 59.7 | 2.4 | 28.3 |  | Oc1ccc(-c2cc(-c3cccnc3)c3c(n2)-c2ccccc2C3)cc1 | > 50 | > 50 | > 50 | > 50
23 | 3.3 |  |  |  | c1ccc(-c2cc(-c3ccncc3)c3c(n2)-c2ccccc2C3)cc1 | > 50 | > 50 | > 50 | > 50
24 | 72.4 | 0.7 | 27.1 |  | Oc1ccc(-c2cc(-c3ccncc3)c3c(n2)-c2ccccc2C3)cc1 | > 50 | > 50 | > 50 | > 50
25 | 68.5 | 1.7 | 50.6 | 30.6 | Oc1cccc(-c2cc(-c3cccnc3)c3c(n2)-c2ccccc2C3)c1 | > 50 | > 50 | > 50 | 4.67
26 | 4.1 |  |  |  | c1ccc(-c2cc(-c3cccnc3)c3c(n2)-c2ccccc2C3)cc1 | > 50 | > 50 | > 50 | > 50
27 | 61.2 | 4.7 | 18.2 |  | Oc1ccc(-c2cc(-c3ccccn3)c3c(n2)-c2ccccc2C3)cc1 | > 50 | > 50 | > 50 | > 50
28 | 3.4 |  | 16.7 |  | c1ccc(-c2cc(-c3ccsc3)c3c(n2)-c2ccccc2C3)cc1 | 31.4 | > 50 | 1.62 | 29.8
29 | 49.8 | 1.5 | 8.4 |  | Oc1cccc(-c2cc(-c3ccncc3)c3c(n2)-c2ccccc2C3)c1 | > 50 | > 50 | > 50 | > 50
30 | 76.9 | 0 | 77.2 | 37 | Oc1cccc(-c2cc(-c3ccsc3)c3c(n2)-c2ccccc2C3)c1 | 6.73 | 0.94 | 2.3 | 1.74
